From ChEMBL document CHEMBL1145941, “Design, synthesis, and biological evaluation of indenoisoquinoline topoisomerase I inhibitors featuring polyamine side chains on the lactam nitrogen” (2003)

Tests used:
SF-539 = assay: Cytotoxicity against human CNSSF-539 cancer cell lines.; format: functional
[1] = target: T1, DNA topoisomerase 1 (Homo sapiens) (UniProt P11387); assay: Inhibitory activity against DNA topoisomerase I; greater activity than the parent compound 1
T1 sequence (whole entry): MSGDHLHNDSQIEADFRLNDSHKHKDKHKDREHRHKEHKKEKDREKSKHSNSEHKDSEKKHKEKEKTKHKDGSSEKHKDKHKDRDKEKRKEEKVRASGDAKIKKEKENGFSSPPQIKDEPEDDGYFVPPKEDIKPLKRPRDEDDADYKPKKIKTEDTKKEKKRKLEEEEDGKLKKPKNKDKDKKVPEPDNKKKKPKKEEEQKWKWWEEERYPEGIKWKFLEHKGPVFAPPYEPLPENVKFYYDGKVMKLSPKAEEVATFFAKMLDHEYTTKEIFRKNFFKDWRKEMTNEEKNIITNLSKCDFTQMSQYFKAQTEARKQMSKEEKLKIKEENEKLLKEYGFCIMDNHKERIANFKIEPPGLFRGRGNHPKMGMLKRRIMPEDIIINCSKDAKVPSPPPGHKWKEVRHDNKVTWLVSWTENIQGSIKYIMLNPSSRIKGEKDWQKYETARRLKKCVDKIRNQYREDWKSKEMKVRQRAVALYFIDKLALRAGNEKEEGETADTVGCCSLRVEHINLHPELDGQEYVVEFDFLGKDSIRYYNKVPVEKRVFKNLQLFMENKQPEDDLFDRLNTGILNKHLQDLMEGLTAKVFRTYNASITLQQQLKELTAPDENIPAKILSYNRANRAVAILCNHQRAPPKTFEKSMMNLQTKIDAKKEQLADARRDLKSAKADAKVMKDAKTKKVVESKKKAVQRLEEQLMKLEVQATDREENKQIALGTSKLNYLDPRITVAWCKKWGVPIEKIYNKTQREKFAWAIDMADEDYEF

DU-145 = assay: Cytotoxicity against human prostate DU-145 cancer cell lines.; format: functional
HOP-62 = assay: Cytotoxicity was determined in human lung HOP-62 cancer cell lines; format: functional
[2] = tested on: Panel (Carcinoma cell lines); assay: Mean graph midpoint for growth inhibition of all human cancer cell lines.; format: functional; design: unit: µM
Procedure, shortened: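 Mean graph midpoint from the NCI screen, about 55 human cancer cell lines, test range 10^-8 to 10^-4 M. Computed as the average GI50 across all lines tested, with GI50 values below or above the range set to 10^-8 M or 10^-4 M.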

MDA-MB-435 = assay: Cytotoxicity against human breast […] cancer cell lines.; format: functional
OVCAR-3 = assay: Cytotoxicity against human ovarian OVCAR-3 cancer cell lines.; format: functional
UACC-62 = assay: Cytotoxicity against human melanoma UACC-62 cancer cell lines.; format: functional
SN12C = assay: Cytotoxicity against human renal SN12C cancer cell lines.; format: functional
HCT-116 = assay: Cytotoxicity against human colon HCT116 cancer cell lines.; format: functional
[3] = target: T1, DNA topoisomerase 1 (Homo sapiens); assay: Compound was tested for its inhibitory activity against DNA topoisomerase I; No activity

Activity [1] | Activity [3] | Compound | GI50 (SF-539) [nM] | GI50 (DU-145) [nM] | GI50 (HOP-62) [nM] | MGM [2] | GI50 (MDA-MB-435) [nM] | GI50 (OVCAR-3) [nM] | GI50 (UACC-62) [nM] | GI50 (SN12C) [nM] | GI50 (HCT-116) [nM]
greater activity than compound 1 | – | COc1cc2c3c(n(CCCNCCCN)c(=O)c2cc1OC)-c1cc2c(cc1C3=O)OCO2 | 1200 | 3100 | 1600 | 3.2 | 2500 | 3100 | 3400 | 2300 | 1300
greater activity than compound 1 | – | COc1cc2c3c(n(CCCNCCN)c(=O)c2cc1OC)-c1cc2c(cc1C3=O)OCO2.Cl.Cl | 430 | 720 | 380 | 0.88 | 1600 | 700 | 650 | 370 | 560
– | No activity | COc1cc2c3c(n(CCCNCCCNCCCNCCCN)c(=O)c2cc1OC)-c1cc2c(cc1C3=O)OCO2.Cl.Cl.Cl.Cl | – | 1400 | 3000 | 2 | 1400 | 1600 | 1700 | 1600 | 1500
greater activity than compound 1 | – | COc1cc2c3c(n(CCCNCCCNCCN)c(=O)c2cc1OC)-c1cc2c(cc1C3=O)OCO2.Cl.Cl.Cl | 38000 | 52000 | – | 41 | 38000 | 20000 | 37000 | 20000 | 23000
greater activity than compound 1 | – | COc1cc2c3c(n(CCCNCCNCCN)c(=O)c2cc1OC)-c1cc2c(cc1C3=O)OCO2.Cl.Cl.Cl | 550 | 1200 | 2800 | 2.4 | 2700 | 1700 | 2600 | 2500 | 900
greater activity than compound 1 | – | COc1cc2c3c(n(CCCNCC(OC)OC)c(=O)c2cc1OC)-c1cc2c(cc1C3=O)OCO2 | 6700 | 540 | 450 | 2.1 | 10800 | 6900 | 2860 | – | 180
greater activity than compound 1 | – | COc1cc2c3c(n(CCN)c(=O)c2cc1OC)-c1cc2c(cc1C3=O)OCO2.Cl | 1300 | 400 | 580 | 0.34 | – | 860 | 140 | 360 | 68

Continued, compound first:

Compound | Activity [1] | Activity [3] | GI50 (SF-539) [nM] | GI50 (DU-145) [nM] | GI50 (HOP-62) [nM] | MGM [2] | GI50 (MDA-MB-435) [nM] | GI50 (OVCAR-3) [nM] | GI50 (UACC-62) [nM] | GI50 (SN12C) [nM] | GI50 (HCT-116) [nM]
C[C@@]1(O)C(=O)OCc2c1cc1n(c2=O)Cc2cc3ccccc3nc2-1 | greater activity than compound 1 | – | < 10 | < 10 | < 10 | 0.04 | 40 | 220 | < 10 | 20 | 30
COc1cc2c3c(n(CCCNCCNCCCN)c(=O)c2cc1OC)-c1cc2c(cc1C3=O)OCO2.Cl.Cl.Cl | – | – | 8600 | 4600 | 2900 | 3 | 3400 | 8100 | 1900 | 1700 | 1300
COc1cc2c3c(n(CCCN(C)C)c(=O)c2cc1OC)-c1cc2c(cc1C3=O)OCO2 | greater activity than compound 1 | – | 190 | 140 | 18 | 0.35 | 650 | 1400 | 540 | 900 | 120
COc1cc2c3c(n(C)c(=O)c2cc1OC)-c1cc2c(cc1C3=O)OCO2 | – | – | 41000 | 37000 | 1300 | 20 | 96000 | – | 4200 | 68000 | 35000
COc1cc2c3c(n(CCCOC(=O)C(F)(F)F)c(=O)c2cc1OC)-c1cc2c(cc1C3=O)OCO2 | greater activity than compound 1 | – | < 10 | 660 | < 10 | 0.15 | 30 | 70 | < 10 | < 10 | 18
COc1cc2c3c(n(CCCN(CCO)CCO)c(=O)c2cc1OC)-c1cc2c(cc1C3=O)OCO2.Cl | – | – | < 10 | < 10 | < 10 | 0.07 | 80 | 130 | < 10 | < 10 | < 10
COc1cc2c3c(n(CCN(C)C)c(=O)c2cc1OC)-c1cc2c(cc1C3=O)OCO2.O=CO | – | – | 900 | 1900 | 1100 | 3.1 | 6100 | 10000 | 1200 | 4400 | 660
COc1cc2c3c(n(CCCNCCCNCCCN)c(=O)c2cc1OC)-c1cc2c(cc1C3=O)OCO2.Cl.Cl.Cl | – | – | > 100000 | > 100000 | – | 59 | 68000 | 880 | 44000 | 33000 | 43000
